Screening results deposited in PubChem BioAssay by several laboratories.
FAS TE block – FAS thioesterase domain inhibitors, primary screen, biochemical, fluorescence intensity, uHTS; Fatty acid synthase (Homo sapiens), P49327; inhibition, % at 15 µM; recombinant FAS-TE, OMFH fluorogenic substrate, fluorescence endpoint; AID 602261, 2012; 0.67% of 360,000 active;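 active = compounds whose normalised, plate-corrected inhibition of enzyme fluorescence in the single-dose primary screen is 50% or more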;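 note: 0% = DMSO with enzyme and 100% = substrate without enzyme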
HDAC3 inhib – HDAC3 deacetylase inhibitors, primary screen, biochemical, fluorescence, cell-free homogeneous; Histone deacetylase 3 (Homo sapiens), O15379; 0.15% of 320,000 active; recombinant HDAC3, fluorogenic peptide/trypsin coupled; inhibition, % at 8.3 µM; AID 2718, 2010; in the data active = inhibition above about 26%, passing the limit was not always enough; inconclusive = no clear call, values can overlap the other calls
PfM18AAP inh – PfM18AAP inhibitors, malaria aminopeptidase, primary screen, biochemical, QFRET, recombinant enzyme; M18 aspartyl aminopeptidase (Plasmodium falciparum 3D7); H-Glu-NHMec fluorogenic cleavage; inhibition, % at 7.35 µM; 1.2% of 290,000 active;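 active = inhibition above the campaign mean inhibition over all tested compounds plus 3 SD, cut at about 28% in these data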;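 note: 0% = plate median of test compound wells and 100% = 2 mM ZnCl2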
Rtt109 Vps75 – inhibitors of C. albicans Rtt109/Vps75 HAT, primary screen, biochemical, ThioGlo CoA-SH fluorescence, plate reader. 0.16% of 330,000 active. inhibition, % at 34.9 µM. purified Rtt109/Vps75, 4 h. AID 540336, 2011. Histone acetyltransferase RTT109 (Candida albicans (strain SC5314 / ATCC MYA-2876)), …;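 active = inhibition of at least 50% in every replicate; inconclusive = best replicate reaches 50% inhibition but some replicates fall short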
ALR H2O2 inh – inhibitors of human ALR sulfhydryl oxidase, primary screen, biochemical, H2O2 detection, HRP-luminol luminescence, single point; FAD-linked sulfhydryl oxidase ALR (Homo sapiens), P55789; purified ALR, DTT oxidation; inhibition, % (no concentration beside the values); 3.8% of 290,000 active;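 active = mean replicate inhibition above about 79%, with every replicate also reaching it, limit read from the data; inconclusive = only one of the two criteria met; inactive = mean below limit and not every replicate reaching it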
UCH37 DUB inh – inhibitors of human UCH37 deubiquitinase, primary screen, biochemical, Ub-AMC cleavage, fluorescence; Ubiquitin carboxyl-terminal hydrolase isozyme L5 (Homo sapiens), Q9Y5K5; purified proteasome/UCH37; inhibition, % (concentration not given with the values); 0.33% of 330,000 active; AID 588478, 2011;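 active = mean inhibition over replicate wells above about 20%, limit read from the data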;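 note: 0% = compound-free wells with enzyme and 100% = wells lacking proteasome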
Target sequence (Q9Y5K5 whole entry, looked up): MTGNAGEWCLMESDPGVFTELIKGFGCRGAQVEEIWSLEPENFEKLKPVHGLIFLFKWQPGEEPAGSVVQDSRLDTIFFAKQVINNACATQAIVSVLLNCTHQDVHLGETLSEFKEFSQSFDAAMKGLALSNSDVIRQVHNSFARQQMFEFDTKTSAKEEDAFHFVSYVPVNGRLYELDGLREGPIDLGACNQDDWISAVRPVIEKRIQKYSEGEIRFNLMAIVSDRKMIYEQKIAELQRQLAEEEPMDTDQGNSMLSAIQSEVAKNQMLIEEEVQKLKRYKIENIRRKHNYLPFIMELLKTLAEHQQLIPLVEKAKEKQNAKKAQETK
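Material: Human UCH37 enzyme supplied as purified proteasome complex | Schedule: 30 min preincubation with enzyme, 25 min cleavage at room temperature | Detection: AMC fluorescence 355/460 nm | Measure: % inhibition of Ub-AMC cleavage fluorescence | Controls: Wells without proteasome as full block, compound-free enzyme plus substrate as uninhibited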
Numbers without * were called inactive; ? = inconclusive; / = no result given. Most compounds without a hit are left out; they make up all but 4.6% or so of the library.

SMILES	FAS TE block	HDAC3 inhib	PfM18AAP inh	Rtt109 Vps75	ALR H2O2 inh	UCH37 DUB inh
O=[N+]([O-])c1ccc(/C([O-])=C(/C(=S)Nc2ccccc2F)[n+]2ccccc2)cc1	-7	-6	-2	-7	-2	8
O=C(CSc1ccc2ccccc2c1)NCCCN1CCCC1=O	-8	2	10	-8	100*	2
Cc1ccc(C(=O)OCC(=O)NCc2ccccc2)s1	-5	/	/	/	/	/
Cc1ccccc1C(=O)NCC(=O)NNC(=S)NC(=O)c1ccccc1	-9	4	26	-4	98*	1
CC(C)[C@H](N)c1nnc(SCC(=O)c2ccc(Cl)cc2)o1	-5	3	5	-9	98*	3
COc1cccc(C2NC(CCSC)(C(=O)O)C3C(=O)N(C(C)C)C(=O)C23)c1O (centres undefined)	-4	3	4	0	98*	8
Cc1cc(C)c2c(=O)[nH]c(SCC(=O)Nc3ccccc3)nc2n1	-4	7	8	0	45	2
Oc1ccc(-c2cn3cc(C(F)(F)F)ccc3n2)cc1	0	0	2	2	90*	-72
COc1ccc(N2CCN(C(=O)c3ccccc3N(C)S(=O)(=O)c3ccccc3)CC2)cc1	4	2	-2	5	90*	3
CC(C)OC(=O)c1c(NC(=O)C2CC=CCC2C(=O)O)sc2c1CCCCC2 (centres undefined)	1	-3	10	21	15	1
Cc1cccc(C=Nn2c(-c3ccccn3)n[nH]c2=S)c1	/	/	/	/	/	-1
COc1cc(C=NNC(=O)Nc2ccccc2)ccc1OC(C)=O	/	/	/	/	/	3
CCS(=O)(=O)N1CCN=C1SCc1ccccc1	-4	-5	-6	6	-5	7
CC1(CCc2ccccc2)NC(=S)N(c2ccc(Cl)cc2)N1 (centres undefined)	24	-4	3	8	94*	5
COc1ccccc1N1CC(C(=O)NCCC2=CCCCC2)CC1=O (centres undefined)	6	-10	/	-2	-5	0
CCC(C)N(C(=O)COC(=O)/C=C/c1ccc(O)c(OC)c1)C1CCS(=O)(=O)C1 (centres undefined)	-8	-3	1	/	94*	-16
O=C(C1CCN(S(=O)(=O)c2cccs2)CC1)N1CCN(c2ccccc2)CC1	-3	1	-3	12	84*	2
O=C(NN=Cc1c[nH]c2ccccc12)c1cccc([N+](=O)[O-])c1	/	/	/	/	/	10
Cc1ccc(Cc2nnc(SCC(=O)Nc3ccccc3)n(N)c2=O)cc1	-1	1	/	11	98*	-1
COc1ccc(Nc2nc(C(=O)NCCCN3CCOCC3)cs2)cc1	-2	2	-5	9	83*	4
Cc1ccsc1-c1nc(CSCC(=O)NCc2ccc3c(c2)OCO3)c(C)o1	6	-1	9	0	99*	2
Cc1cc(SCC(=O)c2ccccc2)nc(=O)[nH]1	-7	45*	6	-23	/	6
CC(C)(C)c1cc(C(c2cccnc2)N2CCN(CCO)CC2)cc(C(C)(C)C)c1O (centres undefined)	3	16	2	92*	37	4
CC(C)NC(=O)c1onc(CSc2cccc3ccccc23)c1C(=O)O	-9	7	-10	-5	98*	2
O=C(CCC1CCCN(c2ncccn2)C1)NCc1ccccc1F (centres undefined)	-9	-12	32*	-11	2	-2
SMILES	FAS TE block	HDAC3 inhib	PfM18AAP inh	Rtt109 Vps75	ALR H2O2 inh	UCH37 DUB inh
Cc1nn(C)c(C(=O)NN=Cc2ccc(Br)cc2)c1Cl	/	/	/	/	/	4
COc1cccc(OC)c1C(=O)Nc1ccccc1N1CCCCC1	19	10	-6	-3	16	0
COc1cc(/C=N/NC(=O)CCN2CCCCC2)ccc1O	-6	-7	-13	-3	99*	/
COc1ccc(-c2csc(N)n2)cc1	-15	-3	2	-14	/	1
CCC1=NN2C(=N)/C(=C\c3ccc(SCc4ccco4)o3)C(=O)N=C2S1	-17	6	30*	0	?	9
CCOc1ccc(/C=C2\SC(=S)N(N3C(=O)C4CC4C3=O)C2=O)cc1 (centres undefined)	-2	-2	31*	1	-15	5
CC(=NNC(=O)Cc1ccccc1[N+](=O)[O-])c1cccnc1	/	/	/	/	/	6
COc1ccccc1Oc1ccc2c(c1)C(=O)N(c1cccc(O)c1)C2=O	2	-6	31*	6	-4	2
